These results are taken from ChEMBL document CHEMBL1154327 (J Med Chem, 2009).

Activity calls are given as the source filed them. No cut-off for these calls is given here.

Test [1] concerns Rattus norvegicus. Kind of test: Antiinflammatory activity against gamma carrageenan-induced pleurisy in Wistar rat assessed as inhibition of exudate production in pleural cavity at 5 mg/kg, ip administered 30 mins before gamma carrageenan challenge measured after 4 hrs. The format is functional. The note with it: route intraperitoneal. Summed up:
(§1)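 Male Wistar rats (at least three per group; table gives n = 3-6) received saline or drug ip 30 min before carrageenan. Under sodium pentobarbital anaesthesia (40 mg/kg ip), λ carrageenan (0.2 mL, 10 mg/mL) was injected into the right pleural cavity. After 4 h the rats were anaesthetized (pentobarbital 80 mg/kg ip), the cavity was rinsed with heparinized saline, and exudate was aspirated. Values are % inhibition of exudate, mean ± SE.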

Test [2] has as its system Rattus norvegicus. Kind of test: Antiinflammatory activity against gamma carrageenan-induced pleurisy in Wistar rat assessed as decrease in exudate volume in pleural cavity at 10 mg/kg, ip administered 30 mins before gamma carrageenan challenge measured after 4 hrs. The format is functional, organism-based. Also noted: dose 10 mg/kg. In short, it runs like this:
as §1

In test [3] the target is T1, Prostaglandin G/H synthase 2 (Homo sapiens, UniProt P35354).
T1 sequence (P35354 whole entry): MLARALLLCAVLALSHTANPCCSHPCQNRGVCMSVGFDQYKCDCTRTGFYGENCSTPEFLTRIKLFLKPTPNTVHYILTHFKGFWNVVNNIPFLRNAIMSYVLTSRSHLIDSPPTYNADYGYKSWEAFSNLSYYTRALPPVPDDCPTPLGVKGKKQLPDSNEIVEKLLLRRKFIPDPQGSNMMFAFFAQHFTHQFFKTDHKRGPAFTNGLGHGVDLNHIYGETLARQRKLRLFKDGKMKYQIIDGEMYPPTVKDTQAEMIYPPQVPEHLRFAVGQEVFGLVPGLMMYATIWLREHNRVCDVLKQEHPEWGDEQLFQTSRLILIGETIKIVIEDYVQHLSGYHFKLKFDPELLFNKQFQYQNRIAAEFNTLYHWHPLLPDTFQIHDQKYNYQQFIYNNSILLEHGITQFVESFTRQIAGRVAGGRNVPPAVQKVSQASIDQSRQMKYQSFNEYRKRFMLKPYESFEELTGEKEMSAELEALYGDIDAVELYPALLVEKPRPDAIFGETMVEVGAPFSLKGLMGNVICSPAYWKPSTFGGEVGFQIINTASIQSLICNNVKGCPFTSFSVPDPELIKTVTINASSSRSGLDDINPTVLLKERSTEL

For test [4], the system named is Rattus norvegicus. Description: Antiinflammatory activity against gamma carrageenan-induced pleurisy in Wistar rat assessed as decrease in exudate volume in pleural cavity at 5 mg/kg, ip administered 30 mins before gamma carrageenan challenge measured after 4 hrs. The format is functional, organism-based. The arrangement: dose 5 mg/kg. In short, it runs like this: as §1

The species named for the next test is Homo sapiens. Kind of test: Selectivity ratio of IC50 for COX1 to IC50 for COX2 in human whole blood. The format is tissue-based. In short, it runs like this:
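COX-1: fresh heparinized human blood diluted 1:4 in RPMI, preincubated with compound (0.01–100 μmol/L final) for 5 min at 37 °C, then stimulated with calcium ionophore A-23187 for 15 min at 37 °C, with serum TXB2 read by EIA. COX-2: heparinized blood with compound for 5 min, then LPS (100 μg/mL final) for 24 h at 37 °C, with plasma PGE2 read by EIA. Ratio = IC50 COX-1/IC50 COX-2 (μM).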

The subject of test [5] is Rattus norvegicus. Kind of test: Antiinflammatory activity against gamma carrageenan-induced pleurisy in Wistar rat assessed as inhibition of exudate production in pleural cavity at 10 mg/kg, ip administered 30 mins before gamma carrageenan challenge measured after 4 hrs. The format is functional. The note with it: route intraperitoneal. Summed up: as §1
In test [6] the test system is Rattus norvegicus. Kind of test: Antiinflammatory activity against gamma carrageenan-induced pleurisy in Wistar rat assessed as decrease in exudate volume in pleural cavity at 20 mg/kg, ip administered 30 mins before gamma carrageenan challenge measured after 4 hrs. The format is functional, organism-based. The arrangement: dose 20 mg/kg. Summed up: as §1
In test [7] the test system is Rattus norvegicus. Kind of test: Antiinflammatory activity against gamma carrageenan-induced pleurisy in Wistar rat assessed as inhibition of exudate production in pleural cavity at 20 mg/kg, ip administered 30 mins before gamma carrageenan challenge measured after 4 hrs. The format is functional. To be noted: route intraperitoneal.
In test [8] the target is Prostaglandin G/H synthase 1 (Homo sapiens, UniProt P23219). The format is tissue-based, Blood.
Chain of Prostaglandin G/H synthase 1 (P23219 whole entry): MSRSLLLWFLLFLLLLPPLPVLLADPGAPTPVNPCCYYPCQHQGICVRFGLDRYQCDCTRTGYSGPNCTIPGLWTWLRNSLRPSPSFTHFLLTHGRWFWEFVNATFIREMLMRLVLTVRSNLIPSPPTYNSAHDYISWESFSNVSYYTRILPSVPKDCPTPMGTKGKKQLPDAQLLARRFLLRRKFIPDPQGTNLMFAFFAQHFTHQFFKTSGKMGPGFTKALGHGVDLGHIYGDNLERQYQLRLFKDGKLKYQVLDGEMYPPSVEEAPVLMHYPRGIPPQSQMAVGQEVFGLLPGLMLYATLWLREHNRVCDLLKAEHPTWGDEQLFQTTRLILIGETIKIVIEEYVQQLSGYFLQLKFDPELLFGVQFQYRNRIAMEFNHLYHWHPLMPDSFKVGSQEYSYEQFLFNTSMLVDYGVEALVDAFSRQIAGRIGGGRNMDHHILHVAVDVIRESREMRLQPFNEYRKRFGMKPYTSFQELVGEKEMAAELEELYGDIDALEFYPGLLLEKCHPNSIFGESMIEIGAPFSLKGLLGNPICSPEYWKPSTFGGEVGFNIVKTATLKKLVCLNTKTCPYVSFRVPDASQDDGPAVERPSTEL

On to `Cc1cccc(Nc2cnccc2NS(=O)(=O)C(F)(F)F)c1`, for which the inhibition in vivo at 5 mg/kg in the test with Rattus norvegicus [1] came to 23.5%. Moreover, the result in the test with Rattus norvegicus [2] and in the test on Rattus norvegicus [6] was Active. The figures for the IC50 in test [3] and in test [8] were 450 nM and 990 nM, respectively. Besides, the outcome in the test with Rattus norvegicus [4] was inactive. Moreover, the Ratio IC50 in the test listed under Homo sapiens is 2.19. Also, the inhibition in vivo at 10 mg/kg in the test on Rattus norvegicus [5] is 50.3%. Also, in the test with Rattus norvegicus [7], the inhibition in vivo at 20 mg/kg amounted to 69.5%.
